Bioassay records (PubChem)
A selection: hits, their analogues and other compounds. The true share with any hit is near 1.4%.
DYRK1A inh – rat Dyrk1A kinase inhibitors, primary screen, biochemical, single point, plate reader; Dual specificity tyrosine-phosphorylation-regulated kinase 1A (Rattus norvegicus), Q63470; ADP-Glo luminescence, NFATc1 peptide; inhibition, % at 12.5 µM; hit rate 0.43% among 310,000; AID 504441, 2011; in the data active means inhibition above about 50%
PvdQ acylase – P. aeruginosa PvdQ acylase inhibitors, primary screen, biochemical, fluorescence, plate reader and imaging, single point; PvdQ acylase [Pseudomonas aeruginosa LESB58]; purified PvdQ acylase; inhibition, % at 10 µM; hit rate 0.063% among 340,000; AID 488965, 2010; in the data active means inhibition above about 30%, passing the limit was not always enough
CAL PDZ FP-1 – untagged CAL PDZ binding inhibitors, primary screen, biochemical, fluorescence polarization, HTS | AID 602252, 2012 | Golgi-associated PDZ and coiled-coil motif-containing protein (Homo sapiens), Q9HD26 | hit rate 0.92% among 300,000 | purified CAL PDZ, TMR-peptide fluorescence polarization, 1 h | inhibition, % at 24.9 µM;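 active means mean inhibition of at least 30% with at least half of replicates also reaching 30%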
CDK5 inh – inhibitors of human CDK5/p35 kinase, primary screen, biochemical, single concentration. Recombinant CDK5/p35, ADP-Glo luminescence, 60 min. inhibition, % at 10 µM. Cyclin-dependent kinase 5 (Homo sapiens) + Cyclin-dependent kinase 5 activator 1 (Homo …. hit rate 0.01% among 330,000. AID 488839, 2010;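 active means highest replicate inhibition of at least 50% and at least 75% of replicates reaching 50%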
Target sequence (Q00535 whole entry, looked up): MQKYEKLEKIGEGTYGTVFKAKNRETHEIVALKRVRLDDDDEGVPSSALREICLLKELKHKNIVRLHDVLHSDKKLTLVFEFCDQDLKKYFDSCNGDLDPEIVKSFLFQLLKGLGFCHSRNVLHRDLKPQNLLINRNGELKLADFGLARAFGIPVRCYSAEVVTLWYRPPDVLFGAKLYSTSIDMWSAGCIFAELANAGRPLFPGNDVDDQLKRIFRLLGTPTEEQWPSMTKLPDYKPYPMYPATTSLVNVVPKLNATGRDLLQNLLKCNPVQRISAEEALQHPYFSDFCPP
Target sequence (Q15078 whole entry, looked up): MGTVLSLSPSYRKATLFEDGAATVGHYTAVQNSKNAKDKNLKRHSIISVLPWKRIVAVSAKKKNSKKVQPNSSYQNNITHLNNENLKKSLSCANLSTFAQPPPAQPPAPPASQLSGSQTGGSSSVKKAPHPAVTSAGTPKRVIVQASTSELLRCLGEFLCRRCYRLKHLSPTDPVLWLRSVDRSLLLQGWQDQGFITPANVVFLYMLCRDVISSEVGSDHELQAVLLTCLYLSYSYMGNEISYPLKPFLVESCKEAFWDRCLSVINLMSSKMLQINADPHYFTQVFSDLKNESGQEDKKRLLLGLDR
Tb MetRS inh – T. brucei MetRS inhibitors, primary screen, biochemical, luminescence; methionyl-tRNA synthetase (Trypanosoma brucei brucei); purified T. brucei MetRS, ATP depletion, Kinase-Glo luminescence; inhibition, % at 11.9 µM; hit rate 0.4% among 360,000;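 active means inhibition above a per-plate cutoff of the control wells' mean inhibition plus 3 SD, cut at about 5.5% in these data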
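Test system: purified T. brucei MetRS enzyme. Also added: ATP, methionine and E. coli bulk tRNA substrates. Compound: 11.9 µM single point. Schedule: 15 min enzyme-compound preincubation, 2 h reaction, 10 min detection, 25 °C. Signal: luciferase luminescence of residual ATP, Kinase-Glo. Evaluation: percent inhibition versus plate control medians. Controls: DMSO wells, low control.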
CAL PDZ FP-2 – CAL PDZ peptide-binding inhibitors, primary screen, biochemical, fluorescence polarization, Cer-tagged CAL PDZ, HTS | AID 504414, 2011 | purified CAL PDZ, TMR-peptide fluorescence polarization, 1 h | hit rate 0.02% among 330,000 | inhibition, % at 20 µM;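 active means highest replicate inhibition of at least 40%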
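Material: tagged CAL PDZ domain; buffer or medium: 25 mM sodium phosphate pH 7.4, 150 mM NaCl, TCEP, IgG, Thesit; compound dosing: single point, 20 µM; schedule: 1 h incubation at room temperature before polarization reading; measured by: FP readout, S and P plane fluorescence; read-out basis: percent inhibition from loss of millipolarization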
Dyrk1A artifact – ADP-Glo luciferase interference without Dyrk1A, dose response, artefact control for Dyrk1A inhibitor project, biochemical, luminescence, cherry-pick, set 02 | shares compounds with DYRK1A inh | AC50, µM (top dose mostly 12 µM) | 1,300 tested, under 10 active | ADP-Glo luciferase artifact assay, no Dyrk1A;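 active means fitted half-maximal dose AC50 no more than ten times the top valid tested dose, with luminescence dropping as dose rises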
A number is an active result; 0 = inactive; - = not tested or not shown.

SMILES	DYRK1A inh	PvdQ acylase	CAL PDZ FP-1	CDK5 inh	Tb MetRS inh	CAL PDZ FP-2	Dyrk1A artifact
O=C1Nc2ccccc2-n2nnnc2C1N1CCN(CCN2CCOCC2)CC1 (stereo unspecified)	-	-	-	-	0	-	-
CC1(C(=O)Nc2ccc3c(c2)OCCO3)CN(S(C)(=O)=O)CC(=O)N1CCc1ccccc1F (stereo unspecified)	-	-	-	-	0	-	-
Cc1ccc2[nH]c(O)c(N=NC(=O)c3ccc(NS(=O)(=O)c4cccs4)cc3)c2c1	0	0	0	0	0	0	-
Nc1[nH]c(C(=O)c2ccccc2)c(-c2cccc3ccccc23)c1C(=O)NCc1ccccc1	-	-	-	-	0	-	-
O=C(Nc1cccc(-c2nn[nH]n2)c1)c1csc2c1CCCC2	56	0	0	0	0	0	0
Oc1ccc(/C=N/n2c(-c3ccccc3)n[nH]c2=S)cc1Br	56	0	-	0	0	0	0
O=C(N/N=C/c1ccc(O)c(O)c1)N/N=C/c1ccc(O)c(O)c1	80	0	0	0	0	0	0
CC(C)C[C@H](NC(=O)NCCC1=CCCCC1)C(=O)O	0	0	0	0	0	0	-
CCCCCCCCN1CC(Cc2cc3ccccc3c3ccccc23)N(c2ccccc2)c2ccccc2C1=O (stereo unspecified)	-	-	-	-	0	-	-
CO[C@H](C(=O)N(C)C[C@@H]1OCc2ccccc2-c2c(n(C)c3ccccc23)C(=O)N([C@H](C)CO)C[C@@H]1C)c1ccccc1	-	-	-	-	0	-	-
CCOC(=O)c1nnc(-c2ccc(C)cc2)nc1Sc1ccc(Cl)cc1	55	0	0	0	0	0	0
O=C(CC[C@H]1O[C@@H](n2cnc3c(NC(=O)c4ccccc4)ncnc32)[C@H](O)[C@@H]1O)NCCc1cc2ccccc2[nH]1	-	-	-	-	0	-	-
COc1cccc(Nc2nc(C(N)C3CCCCC3)cs2)n1 (stereo unspecified)	-	-	-	-	0	-	-
O=C(O)c1ccc(-c2ccc(/C=c3/sc4nc5ccccc5n4c3=O)o2)cc1Cl	54	0	0	0	0	0	0
O=C1NC(=S)S/C1=C/c1ccc(Oc2cnccn2)cc1	65	0	0	0	0	0	0
c1ccc2c(CN3CCCCC3)csc2c1	0	0	0	0	0	0	-
COc1cc(C#N)c(NC(=S)N2CCN(C(=O)c3ccco3)CC2)cc1OC	-	-	-	-	0	-	-
O=c1[nH][nH]c2c1[C@H](C1CCCC1)O[C@H](CCc1ccccc1)C2	-	-	-	-	0	-	-
c1ccc2c(c1)Nc1ccncc1S2	79	0	0	0	0	0	0
O=C1/C(=C/c2ccc3c(c2)OCO3)Oc2cc(OCC(=O)N3CCC[C@H]3C(=O)O)ccc21	71	0	0	0	0	0	0
O=C(CCN1CCCCC1)c1cccc(Cl)c1	-	0	0	0	0	0	-
COc1cc(C=C2C(=O)c3ccccc3C2=O)ccc1O	97	0	0	0	0	0	0
COc1ccc(-n2c(C)nc3cc(C(=O)NCc4ccc5c(c4)OCO5)ccc32)cc1	57	0	0	0	0	0	0
c1ccc(-c2nnc3sc(Cc4cccs4)nn23)cc1	59	0	0	0	0	0	0
O=C(c1[nH]c(C(F)(F)F)nc1-c1ccccc1)N1CCc2ccccc2C1	-	-	-	-	0	-	-
SMILES	DYRK1A inh	PvdQ acylase	CAL PDZ FP-1	CDK5 inh	Tb MetRS inh	CAL PDZ FP-2	Dyrk1A artifact
COc1ccc(-c2csc3ncnc(Sc4nnnn4C)c23)cc1	50	0	0	0	0	0	0
Clc1cccc(Cc2nn[nH]n2)c1	59	0	-	0	0	0	0
COc1ccc2c(c1)OC[C@H]1[C@H]2N2C(=O)CN(CC3CCCO3)C(=O)[C@@]2(C)[C@H]1c1ccccc1 (stereo partly specified)	50	0	0	0	0	0	0
COc1cc(/C=C2\SC(=S)N(NC(=O)c3cccc(O)c3)C2=O)ccc1O	61	0	0	0	0	0	0
Oc1ccc2c(ccc3[nH]cnc32)c1	79	0	0	0	0	0	0
CCCCn1nnnc1C(c1ccccc1OC(F)(F)F)N1CCN(C/C=C/c2ccccc2)CC1 (stereo unspecified)	-	-	-	-	0	-	-
OCc1cc(C(O)CNCCCCCCOCCCCc2ccccc2)ccc1O (stereo unspecified)	53	0	0	0	0	0	0
Cc1cccc(C)c1OCCOC(=O)c1n[nH]c2ccccc12	60	0	-	0	0	0	0
Cc1cccc(/C=N/NC(=O)c2cc(C3CC3)nc3ccccc23)n1	0	0	0	0	0	0	-
O=[N+]([O-])c1cc(/C=N/O)ccc1Oc1ccccc1Cl	61	0	0	0	0	0	0
COC(=O)C[C@H]1C=C[C@H](NC(=O)c2cccc(F)c2)[C@@H](CO)O1	-	-	-	-	0	-	-
CC1CCc2nc(NC(=O)c3ccc(N4C(=O)CCC4=O)cc3)sc2C1 (stereo unspecified)	56	0	0	0	0	0	0
COc1cccc(Nc2nc(NCCO)c3ccccc3n2)c1	52	0	0	0	0	0	0
O=C(c1ccc(Cl)c(Cl)c1)N1CCC(=O)N(C(COCc2cccc(C(F)(F)F)c2)Cc2ccccc2)CC1 (stereo unspecified)	53	0	0	0	0	0	0
Nc1ncnc2c1ncn2[C@@H]1O[C@H](C(=O)NCc2ccc(OC(F)(F)F)cc2)[C@@H](O)[C@H]1O	-	-	-	-	0	-	-
O=C(Nc1cccc2ccccc12)C1CCN(C(=O)NCc2ccccc2)CC1	0	0	0	0	0	0	-
Fc1ccccc1NC(=S)Nc1cccc2cnccc12	65	0	0	0	0	0	0
C/C(=C/c1oc2ccc(O)cc2c1[N+](=O)[O-])N(C)C	52	0	0	0	0	0	0
COc1cccc(/C=N/n2c(COc3ccccc3)n[nH]c2=S)c1O	57	0	0	0	0	0	0
O=C1CCCC2=C1Sc1ccccc1N2	57	0	-	0	0	0	0
Cc1ccccc1CNC(=O)c1[nH]c(C(F)(F)F)nc1-c1ccccc1	-	-	-	-	0	-	-
O=c1c2ccccc2nnn1CSc1nnc(-c2ccc3c(c2)OCO3)o1	56	0	-	0	0	0	0
O=C1CC(c2ccc(S(=O)(=O)NC3CC3)cc2)CN1 (stereo unspecified)	58	0	-	0	0	0	0
CCc1nc2c(OCC(=O)c3ccc(F)cc3)cccn2c1N(C)C(=O)c1cccs1	-	-	-	-	0	-	-
Cc1ccsc1C(=O)N1CCC1(C)C(=O)NCCC#N (stereo unspecified)	-	-	-	-	0	-	-
COc1ccc(-c2cc(C(=O)NC(C)C)no2)cc1	0	0	-	0	0	0	-
